{"source": "ChEMBL document CHEMBL1153925", "about": "“Synthesis, characterization and biological activity of ring-substituted 6-benzylamino-9-tetrahydropyran-2-yl and 9-tetrahydrofuran-2-ylpurine derivatives” (Bioorg Med Chem, 2009)", "note": "The source made the active and inactive calls. The calls are words filed in the database; no cut-off is given here."}
{"system": "Nicotiana tabacum", "experiment": "Cytokinin activity in tobacco callus assessed as stimulation of callus growth relative to 6-benzylaminopurine", "format": "functional, organism-based", "how_it_was_run": "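Compounds dissolved in DMSO, diluted with water to 5 × 10^-2 M stock, then diluted in medium to 10^-8 to 10^-4 M. Final DMSO ≤0.2%; solvent control 0.2% DMSO. Readout was cytokinin-dependent tobacco callus growth. Activity is expressed relative to 10^-6 M BAP (=100%) at each compound's optimal concentration. Five replicates per concentration; whole test run at least twice.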"}
{"smiles": "COc1ccc(CNc2ncnc3c2ncn3C2CCCCO2)c(OC)c1", "note": "(centres undefined)", "Activity": "inactive"}
{"smiles": "COc1ccc(CNc2ncnc3c2ncn3C2CCCCO2)cc1OC", "note": "(centres undefined)", "Activity": "inactive"}
{"smiles": "COc1cc(CNc2ncnc3c2ncn3C2CCCCO2)cc(OC)c1", "note": "(centres undefined)", "Activity": "inactive"}
{"smiles": "COc1ccc(CNc2ncnc3c2ncn3C2CCCCO2)c(OC)c1OC", "note": "(centres undefined)", "Activity": "inactive"}
